From ChEMBL document CHEMBL1828628, “Discovery of a tetrahydroisoquinoline-based hydroxamic acid derivative (ZYJ-34c) as histone deacetylase inhibitor with potent oral antitumor activities” (J Med Chem, 2011)
Activity calls are given as the source filed them. No cut-off for these calls is given here.

Columns and labels:
[1] = tested on: Mus musculus; assay: Toxicity in human MDA-MB-231 cells xenografted BALB/c nu mouse assessed as signs of organ toxicity at 90 mg/kg, po qd for 19 days; format: organism-based; set-up: dose 90 mg/kg, route oral; details: in vivo, 456 h
[2] = tested on: Mus musculus; assay: Toxicity in human MDA-MB-231 cells xenografted BALB/c nu mouse assessed as signs of organ toxicity at 60 mg/kg, ip qd for 19 days; format: organism-based; set-up: dose 60 mg/kg, route intraperitoneal; details: in vivo, 456 h
[3] = tested on: Mus musculus; assay: Toxicity in human HCT116 cells xenografted BALB/c nu mouse assessed as signs of organ toxicity at 90 mg/kg, po qd for 19 days; format: organism-based, HCT-116; set-up: dose 90 mg/kg, route oral; details: in vivo, 456 h
[4] = Stability in artificial gastric juice; format: physicochemical; details: simulated gi fluid
[5] = Stability in artificial intestinal juice; format: physicochemical; details: simulated gi fluid
[6] = tested on: H22; assay: Antitumor activity against mouse H22 cells xenografted in Kunming mouse assessed as reduction of pulmonary metastatic nodes in lungs at 60 mg/kg, po qd for 14 days; format: functional, organism-based; set-up: dose 60 mg/kg
[7] = tested on: Mus musculus; assay: Toxicity in mouse H22 cells xenografted Kunming mouse assessed as change in body weight at 60 mg/kg, po qd for 19 days; format: organism-based; set-up: dose 60 mg/kg, route oral; details: in vivo, 456 h
[8] = tested on: Mus musculus; assay: Toxicity in mouse H22 cells xenografted Kunming mouse assessed as signs of organ toxicity at 90 mg/kg, po qd for 19 days; format: organism-based; set-up: dose 90 mg/kg, route oral; details: in vivo, 456 h
[9] = tested on: Mus musculus; assay: Toxicity in mouse H22 cells xenografted Kunming mouse assessed as signs of organ toxicity at 60 mg/kg, po qd for 19 days; format: organism-based; set-up: dose 60 mg/kg, route oral; details: in vivo, 456 h
[10] = Antiproliferative activity against human ES2 cells after 48 hrs by MTT assay; format: functional, cell-based; details: ES-2, 48 h
In short: (§1)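 Cells kept in RPMI1640 with 10% FBS at 37 °C, 5% CO2. Cells were passaged into 96-well plates the day before dosing and left ≥4 h before compound addition. Exposure was 48 h, then 0.5% MTT for 4 h. Formazan was extracted with DMSO for 15 min and read at 570 nm. IC50 was derived from inhibition ratios; mean of three experiments.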

[11] = tested on: MDA-MB-231; assay: Cell cycle arrest in human MDA-MB-231 cells assessed as accumulation at G2 phase at 2 to 5 uM after 48 hrs using propidium iodide staining by flow cytometric analysis; format: functional, cell-based
In short: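 MDA-MB-231 cells were seeded at 4 × 10^5 per well and incubated overnight, then treated for 48 h. Cells were fixed overnight in 70% ethanol phosphate buffer and washed twice with PBS. They were treated with DNase-free RNase A (1 mg/mL) for 30 min, then stained with propidium iodide for 30 min in the dark at room temperature. DNA content was read by FACScan flow cytometry.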

[12] = tested on: MDA-MB-231; assay: Antitumor activity against human MDA-MB-231 cells xenografted in BALB/c nu mouse assessed as tumor growth inhibition at 90 mg/kg, ip qd for 19 days relative to control; format: functional; details: route intraperitoneal
[13] = tested on: MDA-MB-231; assay: Antitumor activity against human MDA-MB-231 cells xenografted in BALB/c nu mouse assessed as tumor growth inhibition at 90 mg/kg, po qd for 19 days relative to control; format: functional
[14] = tested on: MDA-MB-231; assay: Antitumor activity against human MDA-MB-231 cells xenografted in BALB/c nu mouse assessed as tumor growth inhibition administered as ip qd for 19 days; format: functional, organism-based
In short: (§2)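 Female athymic BALB/c-nu mice, 5–6 weeks old, were inoculated subcutaneously in the right flank with RPMI1640/10% FBS-cultured tumor cells (5 × 10^6 for MDA-MB-231). At about 100 mm3 (~10 days), mice were randomized 6 per group and dosed orally or intraperitoneally for 19 days. Vehicle controls received PBS containing DMSO. TGI = (control − treated mean tumor weight)/control mean tumor weight, at end of treatment.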

[15] = tested on: HCT-116; assay: Antitumor activity against human HCT116 cells xenografted in BALB/c nu mouse assessed as tumor growth inhibition at 90 mg/kg, po qd for 19 days relative to control; format: functional
[16] = tested on: HCT-116; assay: Antitumor activity against human HCT116 cells xenografted in BALB/c nu mouse assessed as tumor growth inhibition at 60 mg/kg, po qd for 19 days relative to control; format: functional; in short: as §2
[17] = tested on: HCT-116; assay: Antitumor activity against human HCT116 cells xenografted in BALB/c nu mouse assessed as tumor growth inhibition administered as po qd for 19 days relative to control; format: functional, organism-based; in short: as §2
[18] = tested on: H22; assay: Antitumor activity against mouse H22 cells xenografted in Kunming mouse assessed as reduction of pulmonary metastatic nodes in lungs at 90 mg/kg, po qd for 14 days; format: functional, organism-based; set-up: dose 90 mg/kg
[19] = target: 72 kDa type IV collagenase (Homo sapiens) (UniProt P08253); assay: Inhibition of MMP2
[20] = target: Aminopeptidase N (Homo sapiens) (UniProt P15144); assay: Inhibition of aminopeptidase N
[21] = tested on: Mus musculus; assay: Toxicity in human MDA-MB-231 cells xenografted BALB/c nu mouse assessed as change in body weight at 90 mg/kg, ip qd for 19 days; format: organism-based; set-up: dose 90 mg/kg, route intraperitoneal; details: in vivo, 456 h
In short: (§3)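 Female BALB/c-nu mice, 5–6 weeks old, bearing subcutaneous right-flank xenografts. Mice were randomized 6 per group at about 100 mm3 tumor size. Dosing was oral or intraperitoneal for 19 days; controls received an equal volume of PBS containing DMSO. Body weight was monitored regularly during treatment, and tumors were measured by caliper every three days.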

[22] = tested on: Mus musculus; assay: Toxicity in human MDA-MB-231 cells xenografted BALB/c nu mouse assessed as change in body weight at 60 mg/kg, ip qd for 19 days; format: organism-based; set-up: dose 60 mg/kg, route intraperitoneal; details: in vivo, 456 h; in short: as §3
[23] = tested on: Mus musculus; assay: Toxicity in human HCT116 cells xenografted BALB/c nu mouse assessed as change in body weight at 90 mg/kg, po qd for 19 days; format: organism-based, HCT-116; set-up: dose 90 mg/kg, route oral; details: in vivo, 456 h; in short: as §3
[24] = tested on: Mus musculus; assay: Toxicity in human HCT116 cells xenografted BALB/c nu mouse assessed as change in body weight at 60 mg/kg, po qd for 19 days; format: organism-based, HCT-116; set-up: dose 60 mg/kg, route oral; details: in vivo, 456 h; in short: as §3
[25] = tested on: Mus musculus; assay: Toxicity in human MDA-MB-231 cells xenografted BALB/c nu mouse assessed as signs of organ toxicity at 90 mg/kg, ip qd for 19 days; format: organism-based; set-up: dose 90 mg/kg, route intraperitoneal; details: in vivo, 456 h
[26] = target: Histone deacetylase; assay: Inhibition of HDAC in human HeLa cell nuclear extracts using Boc-Lys (acetyl)-AMC as substrate after 30 mins by fluorescence assay; format: protein assay
In short: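 Enzyme (HeLa nuclear extract, HDAC6 or HDAC8) preincubated 5 min with a series of compound concentrations. Fluorogenic Boc-Lys(acetyl)-AMC substrate then added and incubated 37 °C for 30 min. Reaction stopped with developer containing trypsin and TSA, 20 min at 37 °C. Fluorescence read at ex 390/em 460 nm. Inhibition taken relative to control wells; IC50 from regression of concentration/inhibition data.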

[27] = tested on: MCF7; assay: Antiproliferative activity against human MCF7 cells after 48 hrs by MTT assay; format: functional, cell-based; details: MCF7, 48 h
[28] = tested on: HCT-116; assay: Antiproliferative activity against human HCT116 cells after 48 hrs by MTT assay; format: functional, cell-based; details: HCT-116, 48 h; in short: as §1
[29] = tested on: HeLa; assay: Antiproliferative activity against human HeLa cells after 48 hrs by MTT assay; format: functional, cell-based; in short: as §1
[30] = tested on: K562; assay: Antiproliferative activity against human K562 cells after 48 hrs by MTT assay; format: functional, cell-based; details: K562, 48 h; in short: as §1
[31] = tested on: HL-60; assay: Antiproliferative activity against human HL60 cells after 48 hrs by MTT assay; format: functional, cell-based; details: HL-60, 48 h; in short: as §1
[32] = Mus musculus, HCT-116, 456 h, read-out: TGI

Chain of Aminopeptidase N (Homo sapiens) (P15144 whole entry): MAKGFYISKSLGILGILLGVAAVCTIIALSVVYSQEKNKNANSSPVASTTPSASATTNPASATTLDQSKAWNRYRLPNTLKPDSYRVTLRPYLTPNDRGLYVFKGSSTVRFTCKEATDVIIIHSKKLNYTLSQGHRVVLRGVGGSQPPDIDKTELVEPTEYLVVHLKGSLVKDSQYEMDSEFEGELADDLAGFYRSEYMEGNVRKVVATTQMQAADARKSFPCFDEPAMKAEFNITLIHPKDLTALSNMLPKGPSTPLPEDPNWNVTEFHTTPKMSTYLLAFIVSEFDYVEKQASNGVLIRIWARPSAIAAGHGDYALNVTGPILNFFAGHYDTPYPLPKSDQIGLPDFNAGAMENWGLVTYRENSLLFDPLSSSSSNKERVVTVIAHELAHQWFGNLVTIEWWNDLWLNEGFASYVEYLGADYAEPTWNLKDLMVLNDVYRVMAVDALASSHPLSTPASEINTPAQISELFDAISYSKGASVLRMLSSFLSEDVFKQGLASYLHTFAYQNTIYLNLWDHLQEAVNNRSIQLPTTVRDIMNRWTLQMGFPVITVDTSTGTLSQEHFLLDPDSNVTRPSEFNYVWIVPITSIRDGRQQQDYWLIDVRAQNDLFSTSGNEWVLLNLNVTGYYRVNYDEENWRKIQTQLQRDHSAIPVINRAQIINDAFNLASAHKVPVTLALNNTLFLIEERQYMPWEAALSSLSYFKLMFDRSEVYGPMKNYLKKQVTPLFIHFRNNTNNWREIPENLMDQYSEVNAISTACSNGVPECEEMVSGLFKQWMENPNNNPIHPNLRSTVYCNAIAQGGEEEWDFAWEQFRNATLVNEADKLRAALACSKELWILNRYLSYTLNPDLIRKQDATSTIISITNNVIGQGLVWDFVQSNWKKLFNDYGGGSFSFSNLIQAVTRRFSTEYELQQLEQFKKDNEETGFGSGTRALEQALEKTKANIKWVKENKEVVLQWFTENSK
Chain of 72 kDa type IV collagenase (Homo sapiens) (P08253 110-660 limits assumed): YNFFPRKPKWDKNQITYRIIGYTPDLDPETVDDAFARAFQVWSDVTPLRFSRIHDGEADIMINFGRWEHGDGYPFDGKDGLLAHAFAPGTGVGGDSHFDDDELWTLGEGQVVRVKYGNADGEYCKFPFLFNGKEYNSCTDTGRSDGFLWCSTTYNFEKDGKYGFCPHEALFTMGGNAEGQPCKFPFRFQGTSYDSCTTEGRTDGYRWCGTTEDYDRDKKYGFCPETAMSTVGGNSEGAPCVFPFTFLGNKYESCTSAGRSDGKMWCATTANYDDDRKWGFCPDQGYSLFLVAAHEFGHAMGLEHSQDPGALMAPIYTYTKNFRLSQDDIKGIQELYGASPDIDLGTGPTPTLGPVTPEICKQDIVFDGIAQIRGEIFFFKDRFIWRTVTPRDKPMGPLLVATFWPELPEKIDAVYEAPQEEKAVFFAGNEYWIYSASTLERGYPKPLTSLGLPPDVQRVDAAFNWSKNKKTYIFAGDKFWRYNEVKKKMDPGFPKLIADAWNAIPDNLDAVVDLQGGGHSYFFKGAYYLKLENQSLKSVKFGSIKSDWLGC

Structure (SMILES): CC[C@H](C)[C@H](NC(=O)CC(C)(C)C)C(=O)N1Cc2cc(OCC(=O)NO)ccc2C[C@H]1C(=O)Nc1ccc(OC)cc1
- Activity [1]: Non-toxic
- Activity [2]: Non-toxic
- Activity [3]: Non-toxic
- Stability [4]: Stable
- Stability [5]: Stable
- Activity [6]: Active
- Activity [7]: Non-toxic
- Activity [8]: Non-toxic
- Activity [9]: Non-toxic
- IC50 [10]: 12.9 µM
- Activity [11]: Active
- inhibition in vivo at 90 mg/kg ([12]; Mus musculus, MDA-MB-231, ip, 456 h, read-out: TGI): 51%
- T/C [12]: 37%
- T/C [13]: 30%
- inhibition in vivo at 90 mg/kg ([13]; Mus musculus, MDA-MB-231, 456 h, read-out: TGI): 66%
- TGI [14]: Dose-dependent effect
- T/C [15]: 53%
- inhibition in vivo at 90 mg/kg [15, 32]: 59%
- T/C [16]: 85%
- inhibition in vivo at 60 mg/kg [16, 32]: 32%
- TGI [17]: Dose-dependent effect
- Activity [18]: Active
- inhibition [19]: inactive
- inhibition [20]: Active
- Activity [21]: Non-toxic
- Activity [22]: Non-toxic
- Activity [23]: Non-toxic
- Activity [24]: Non-toxic
- Activity [25]: Non-toxic
- IC50 [26]: 0.052 µM
- IC50 [27]: 3.2 µM
- IC50 [28]: 0.77 µM
- IC50 [29]: 56.1 µM
- IC50 [30]: 3.47 µM
- IC50 [31]: 65.8 µM
